These results are taken from ChEMBL document CHEMBL1687819, “Identification and characterization of the multidrug resistance gene cfr in a Panton-Valentine leukocidin-positive sequence type 8 methicillin-resistant Staphylococcus aureus IVa (USA300) isolate” (2010).

≈ marks a conversion by molar mass, not a printed value.

What all share (type): functional
Assay [1] deals with Staphylococcus aureus. The experiment in a line: Antibacterial activity against Staphylococcus aureus XU21 by broth microdilution method. Put shortly:
(§1)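 Broth microdilution MICs per CLSI M07-A8 and M100-S20, run side by side on clinical MRSA isolate M05/0060, its plasmid-cured derivative M05/0060-C1, plasmid-free novobiocin-resistant recipient XU21 and transconjugant XU21-T1. Curing was by five serial 24 h passages in BHI broth at 43°C, 200 rpm. Transconjugants came from filter mating, selected on BHI agar with novobiocin 100 µg/ml plus chloramphenicol 30 µg/ml.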
For orientation: Dilution methods test growth across graded concentrations, often in twofold steps.

For assay [2], the system named is Staphylococcus aureus. The experiment in a line: Antibacterial activity against methicillin-resistant Staphylococcus aureus M05/0060 harboring cfr-encoding conjugative pSCFS7 and fexA by broth microdilution method. Put shortly:
as §1

Assay [3] has as its system Staphylococcus aureus. In words: Antibacterial activity against Staphylococcus aureus XU21-T1 harboring cfr-encoding conjugative pSCFS7 and fexA by broth microdilution method. Put shortly:
as §1

Assay [4] deals with Staphylococcus aureus. In words: Antibacterial activity against pSCFS7-deficient methicillin-resistant Staphylococcus aureus M05/0060-C1 by broth microdilution method. A digest of the protocol: as §1

For orientation: MIC means the smallest concentration in the dilution series that meets the test's criterion for growth inhibition. The low end stands for greater potency, the high end for weaker potency. Consider `O=C(N[C@H](CO)[C@H](O)c1ccc([N+](=O)[O-])cc1)C(Cl)Cl` [CHLORAMPHENICOL], for which the MIC against Staphylococcus aureus [1] was 8 µg/mL (≈ 24.8 µM); in the assay with Staphylococcus aureus [2], 256 µg/mL (≈ 792 µM); in the assay with Staphylococcus aureus [3], 128 µg/mL (≈ 396 µM); with Staphylococcus aureus [4] it was 8 µg/mL (≈ 24.8 µM).
Consider `CCC[C@@H]1C[C@@H](C(=O)N[C@@H]([C@H]2O[C@H](SC)[C@H](O)[C@@H](O)[C@H]2O)[C@H](C)Cl)N(C)C1` [CLINDAMYCIN], for which the MIC is 0.25 µg/mL (≈ 0.588 µM) with Staphylococcus aureus [1], at least 128 µg/mL in the assay with Staphylococcus aureus [2], at least 128 µg/mL against Staphylococcus aureus [3] and 0.25 µg/mL (≈ 0.588 µM) with Staphylococcus aureus [4].
For the compound `CC[C@H]1OC(=O)[C@H](C)[C@@H](O[C@H]2C[C@@](C)(OC)[C@@H](O)[C@H](C)O2)[C@H](C)[C@@H](O[C@@H]2O[C@H](C)C[C@H](N(C)C)[C@H]2O)[C@](C)(O)C[C@@H](C)C(=O)[C@H](C)[C@@H](O)[C@]1(C)O` [ERYTHROMYCIN], the MIC was 0.5 µg/mL (≈ 0.681 µM) in the assay on Staphylococcus aureus [1], at least 64 µg/mL with Staphylococcus aureus [2], 0.5 µg/mL (≈ 0.681 µM) with Staphylococcus aureus [3] and at least 64 µg/mL against Staphylococcus aureus [4].
`CS(=O)(=O)c1ccc([C@@H](O)[C@@H](CF)NC(=O)C(Cl)Cl)cc1` [FLORFENICOL]: the MIC amounted to 4 µg/mL (≈ 11.2 µM) against Staphylococcus aureus [1], 256 µg/mL (≈ 715 µM) against Staphylococcus aureus [2], 256 µg/mL (≈ 715 µM) in the assay on Staphylococcus aureus [3] and 4 µg/mL (≈ 11.2 µM) in the assay with Staphylococcus aureus [4].
For `CC(=O)NC[C@H]1CN(c2ccc(N3CCOCC3)c(F)c2)C(=O)O1` [LINEZOLID], the MIC in the assay with Staphylococcus aureus [1] was 1 µg/mL (≈ 2.96 µM); with Staphylococcus aureus [2], 8 µg/mL (≈ 23.7 µM); against Staphylococcus aureus [4] it was 1 µg/mL (≈ 2.96 µM).
Consider `Cc1onc(-c2ccccc2)c1C(=O)N[C@@H]1C(=O)N2[C@@H]1SC(C)(C)[C@@H]2C(=O)O` [OXACILLIN], for which the MIC in the assay on Staphylococcus aureus [1] is 0.12 µg/mL (≈ 0.299 µM); against Staphylococcus aureus [2], at least 32 µg/mL; in the assay with Staphylococcus aureus [3] it was 0.12 µg/mL (≈ 0.299 µM); with Staphylococcus aureus [4] it was at least 32 µg/mL.
Take `C=C[C@]1(C)C[C@@H](OC(=O)CSCCN(CC)CC)[C@]2(C)[C@H](C)CC[C@]3(CCC(=O)[C@H]32)[C@@H](C)[C@@H]1O` [TIAMULIN]: the MIC against Staphylococcus aureus [1] was 1 µg/mL (≈ 2.03 µM); in the assay on Staphylococcus aureus [2], at least 128 µg/mL; with Staphylococcus aureus [3] it was at least 128 µg/mL; against Staphylococcus aureus [4] it was 1 µg/mL (≈ 2.03 µM).
For `CC1=C\[C@@H](O)CC(=O)Cc2nc(co2)C(=O)N2CCC=C2C(=O)O[C@H](C(C)C)[C@H](C)/C=C/C(=O)NC\C=C\1` [VIRGINIAMYCIN FACTOR M1], the MIC with Staphylococcus aureus [1] worked out at 1 µg/mL (≈ 1.9 µM); against Staphylococcus aureus [2], 32 µg/mL (≈ 60.9 µM); against Staphylococcus aureus [3], 32 µg/mL (≈ 60.9 µM); with Staphylococcus aureus [4] it was 1 µg/mL (≈ 1.9 µM).
